Measurements from ChEMBL document CHEMBL5316351, “Development of a Covalent Inhibitor of c-Jun N-Terminal Protein Kinase (JNK) 2/3 with Selectivity over JNK1” (J Med Chem, 2023).
Calls of active or inactive are those of the source. The rule behind the calls is not given here.

Key:
[1] = target: T1, Mitogen-activated protein kinase 8 (Homo sapiens, UniProt P45983); test: Inhibition of His-tagged human recombinant JNK1 expressed in insect cells incubated for 1 hr in presence of ATP by Z'-Lyte assay; set-up: species or system Insect cell
T1 sequence (P45983 whole entry): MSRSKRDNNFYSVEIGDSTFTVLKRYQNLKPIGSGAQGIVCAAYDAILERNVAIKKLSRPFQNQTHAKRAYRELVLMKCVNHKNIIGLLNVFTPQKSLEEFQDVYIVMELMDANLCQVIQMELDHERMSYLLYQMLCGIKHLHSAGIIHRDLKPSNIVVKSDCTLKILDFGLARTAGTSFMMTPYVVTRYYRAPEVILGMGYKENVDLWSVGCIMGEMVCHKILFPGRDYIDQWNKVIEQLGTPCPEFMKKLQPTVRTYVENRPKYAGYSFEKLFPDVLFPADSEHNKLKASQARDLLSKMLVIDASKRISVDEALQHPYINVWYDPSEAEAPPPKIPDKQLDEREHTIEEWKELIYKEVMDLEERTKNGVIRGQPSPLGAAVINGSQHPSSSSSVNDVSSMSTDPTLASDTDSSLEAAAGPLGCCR

Homo sapiens [2] = organism: Homo sapiens; test: Selectivity ratio of IC50 for His-tagged human recombinant JNK1 expressed in insect cells to His-tagged human recombinant JNK2 expressed in baculovirus expression system
Method in brief: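 Z′-Lyte kinase assays of JNK1 and JNK2 with 100 μM ATP and 1 h compound incubation. Fixed time point IC50 was determined in duplicate. The selectivity ratio is JNK1 IC50 over JNK2 IC50.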

[3] = target: T2, Mitogen-activated protein kinase 9 (Homo sapiens, UniProt P45984); test: Inhibition of His-tagged human recombinant JNK2 expressed in baculovirus expression system incubated for 1 hr in presence of ATP by Z'-Lyte assay
Target sequence in this assay (P45984 whole entry): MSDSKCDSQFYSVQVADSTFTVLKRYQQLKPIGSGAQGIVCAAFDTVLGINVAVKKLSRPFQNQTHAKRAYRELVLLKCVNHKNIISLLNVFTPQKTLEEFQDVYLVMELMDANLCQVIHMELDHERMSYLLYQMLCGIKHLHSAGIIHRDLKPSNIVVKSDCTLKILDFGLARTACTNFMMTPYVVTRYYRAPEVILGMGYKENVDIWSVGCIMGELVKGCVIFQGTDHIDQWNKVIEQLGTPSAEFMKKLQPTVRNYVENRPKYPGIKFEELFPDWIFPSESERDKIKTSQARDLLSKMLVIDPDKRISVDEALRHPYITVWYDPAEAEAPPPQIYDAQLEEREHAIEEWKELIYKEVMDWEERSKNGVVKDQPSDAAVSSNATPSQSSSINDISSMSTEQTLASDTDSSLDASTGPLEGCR

[4] = target: T3, Mitogen-activated protein kinase 14 (Homo sapiens, UniProt Q16539); test: Inhibition of GST-tagged human recombinant p38alpha expressed in Escherichia coli by Z'-LYTE assay
T3 sequence (Q16539 whole entry): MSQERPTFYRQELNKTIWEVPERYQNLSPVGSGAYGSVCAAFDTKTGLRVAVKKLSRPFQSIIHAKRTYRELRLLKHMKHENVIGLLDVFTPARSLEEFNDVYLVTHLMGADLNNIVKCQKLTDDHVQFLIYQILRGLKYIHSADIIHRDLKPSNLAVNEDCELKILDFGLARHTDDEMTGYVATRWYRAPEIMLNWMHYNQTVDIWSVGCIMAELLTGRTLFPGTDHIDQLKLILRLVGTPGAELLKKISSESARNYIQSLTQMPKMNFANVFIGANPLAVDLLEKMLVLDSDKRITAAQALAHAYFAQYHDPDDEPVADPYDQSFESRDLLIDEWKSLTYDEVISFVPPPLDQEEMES

MM1.S [5] = test: Antiproliferative activity against human MM1.S cells assessed as inhibition of cell growth rate measured after 72 hrs by CellTiter-Glo luminescent assay; assay type: functional
[6] = target: T3, Mitogen-activated protein kinase 14; test: Inhibition of Nano-Luc fused p38alpha (unknown origin) expressed in HEK293T cells pretreated for 3 hrs followed by K5-tarcer addition and measured after 1 hr by NanoBRET assay; assay type: cell-based; conditions: time 4.0 hrs
[7] = target: T2, Mitogen-activated protein kinase 9; test: Inhibition of Nano-Luc fused JNK2 (unknown origin) expressed in HEK293T cells pretreated for 3 hrs followed by K5-tarcer addition and measured after 1 hr by NanoBRET assay; assay type: cell-based
Target sequence in this assay (P45984 whole entry): as the sequence (P45984 whole entry) above

MM1.S [8] = test: Induction of apoptosis in human MM1.S cells at 250 nM by AnnexinV/PI staining based flow cytometry; assay type: functional, cell-based
MM1.S [9] = test: Induction of apoptosis in human MM1.S cells assessed as increase in PARP cleavage at 0.5 to 2.5 uM incubated for 24 hrs by immunoblot analysis; assay type: functional, cell-based; conditions: dose 0.5-2.5 µM
[10] = target: T2, Mitogen-activated protein kinase 9; test: Binding affinity to wild type N-terminal GST-tagged human recombinant JNK2 (1 to 364 residues) expressed in Escherichia coli in presence of ATP measured every 0.5 mins for 120 mins by fluorescence based analysis
Target sequence in this assay (P45984 whole entry, looked up): as the sequence (P45984 whole entry) above

ANBL-6 [11] = test: Antiproliferative activity against wild type human ANBL-6 cells assessed as inhibition of cell growth incubated for 72 hrs by CellTiter-Glo luminescent assay; assay type: functional, cell-based
MM1.S [12] = test: Induction of apoptosis in human MM1.S cells assessed as increase in caspase-3 cleavage at 0.5 to 2.5 uM incubated for 24 hrs by immunoblot analysis; assay type: functional, cell-based; conditions: dose 0.5-2.5 µM
ANBL-6 [13] = test: Antiproliferative activity against Bortezomib-resistant human ANBL-6 cells assessed as inhibition of cell growth incubated for 72 hrs by CellTiter-Glo luminescent assay; assay type: functional, cell-based
[14] = target: T2, Mitogen-activated protein kinase 9; test: Covalent binding affinity to JNK2 in human MM1.S cells incubated for 6 hrs by biotin-JNK-IN-7 probe based pull-down competition based analysis; assay type: cell-based
Method in brief: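 MM.1S cells exposed to compound or DMSO 6 h; lysed in HEPES pH 7.4/NP-40 buffer; lysates incubated with 1 μM biotin-JNK-IN-7 overnight at 4 °C then 2 h room temperature; streptavidin pull-down 2–3 h at 4 °C; bound JNK1/JNK2 detected by western blot.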
Target sequence in this assay (P45984 whole entry, looked up): as the sequence (P45984 whole entry) above

Homo sapiens [15] = organism: Homo sapiens; test: Inhibition of CK1 (unknown origin)
[16] = target: Aurora kinase B (Homo sapiens) (UniProt Q96GD4); test: Inhibition of Aurora B kinase (unknown origin)
Sequence of Aurora kinase B (Homo sapiens) (Q96GD4 whole entry): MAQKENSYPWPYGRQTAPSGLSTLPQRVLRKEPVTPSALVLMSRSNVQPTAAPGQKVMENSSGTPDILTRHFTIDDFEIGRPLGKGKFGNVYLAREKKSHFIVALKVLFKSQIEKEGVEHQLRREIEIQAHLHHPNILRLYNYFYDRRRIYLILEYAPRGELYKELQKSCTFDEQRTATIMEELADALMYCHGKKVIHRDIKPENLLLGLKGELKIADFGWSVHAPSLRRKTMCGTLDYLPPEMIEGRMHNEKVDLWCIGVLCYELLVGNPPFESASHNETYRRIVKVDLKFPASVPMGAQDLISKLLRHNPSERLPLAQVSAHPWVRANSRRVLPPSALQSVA

[17] = target: T4, Aurora kinase A (Homo sapiens) (UniProt O14965); test: Inhibition of Aurora A kinase (unknown origin)
T4 sequence (whole entry): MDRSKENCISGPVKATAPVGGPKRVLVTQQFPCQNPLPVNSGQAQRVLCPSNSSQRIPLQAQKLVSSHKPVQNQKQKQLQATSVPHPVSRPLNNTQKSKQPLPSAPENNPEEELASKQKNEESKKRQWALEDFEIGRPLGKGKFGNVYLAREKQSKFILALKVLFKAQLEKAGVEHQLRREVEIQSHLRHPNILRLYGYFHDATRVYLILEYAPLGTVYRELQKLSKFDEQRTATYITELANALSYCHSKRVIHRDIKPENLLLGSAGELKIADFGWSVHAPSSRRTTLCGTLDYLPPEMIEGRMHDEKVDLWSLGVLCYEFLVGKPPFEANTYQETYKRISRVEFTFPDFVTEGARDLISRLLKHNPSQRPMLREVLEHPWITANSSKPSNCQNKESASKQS

[18] = target: Epithelial discoidin domain-containing receptor 1 (Homo sapiens) (UniProt Q08345); test: Inhibition of DDR1 (unknown origin)
[19] = target: CDK7/Cyclin H/MNAT1 (Homo sapiens) (UniProt P51946+P50613+P51948); test: Inhibition of CDK7/Cyclin H/MAT1 (unknown origin); assay type: protein-complex assay
[20] = target: Epidermal growth factor receptor (Homo sapiens) (UniProt P00533); test: Inhibition of EGFR (unknown origin)
[21] = target: T5, 1-phosphatidylinositol 3-phosphate 5-kinase (Homo sapiens, UniProt Q9Y2I7); test: Inhibition of PIKFYVE in human MDA-MB-231 cells assessed as vacuole formation at 4 uM measured after 3 days by bright field microscopy; assay type: cell-based; conditions: time 3.0 day
T5 sequence (Q9Y2I7 whole entry): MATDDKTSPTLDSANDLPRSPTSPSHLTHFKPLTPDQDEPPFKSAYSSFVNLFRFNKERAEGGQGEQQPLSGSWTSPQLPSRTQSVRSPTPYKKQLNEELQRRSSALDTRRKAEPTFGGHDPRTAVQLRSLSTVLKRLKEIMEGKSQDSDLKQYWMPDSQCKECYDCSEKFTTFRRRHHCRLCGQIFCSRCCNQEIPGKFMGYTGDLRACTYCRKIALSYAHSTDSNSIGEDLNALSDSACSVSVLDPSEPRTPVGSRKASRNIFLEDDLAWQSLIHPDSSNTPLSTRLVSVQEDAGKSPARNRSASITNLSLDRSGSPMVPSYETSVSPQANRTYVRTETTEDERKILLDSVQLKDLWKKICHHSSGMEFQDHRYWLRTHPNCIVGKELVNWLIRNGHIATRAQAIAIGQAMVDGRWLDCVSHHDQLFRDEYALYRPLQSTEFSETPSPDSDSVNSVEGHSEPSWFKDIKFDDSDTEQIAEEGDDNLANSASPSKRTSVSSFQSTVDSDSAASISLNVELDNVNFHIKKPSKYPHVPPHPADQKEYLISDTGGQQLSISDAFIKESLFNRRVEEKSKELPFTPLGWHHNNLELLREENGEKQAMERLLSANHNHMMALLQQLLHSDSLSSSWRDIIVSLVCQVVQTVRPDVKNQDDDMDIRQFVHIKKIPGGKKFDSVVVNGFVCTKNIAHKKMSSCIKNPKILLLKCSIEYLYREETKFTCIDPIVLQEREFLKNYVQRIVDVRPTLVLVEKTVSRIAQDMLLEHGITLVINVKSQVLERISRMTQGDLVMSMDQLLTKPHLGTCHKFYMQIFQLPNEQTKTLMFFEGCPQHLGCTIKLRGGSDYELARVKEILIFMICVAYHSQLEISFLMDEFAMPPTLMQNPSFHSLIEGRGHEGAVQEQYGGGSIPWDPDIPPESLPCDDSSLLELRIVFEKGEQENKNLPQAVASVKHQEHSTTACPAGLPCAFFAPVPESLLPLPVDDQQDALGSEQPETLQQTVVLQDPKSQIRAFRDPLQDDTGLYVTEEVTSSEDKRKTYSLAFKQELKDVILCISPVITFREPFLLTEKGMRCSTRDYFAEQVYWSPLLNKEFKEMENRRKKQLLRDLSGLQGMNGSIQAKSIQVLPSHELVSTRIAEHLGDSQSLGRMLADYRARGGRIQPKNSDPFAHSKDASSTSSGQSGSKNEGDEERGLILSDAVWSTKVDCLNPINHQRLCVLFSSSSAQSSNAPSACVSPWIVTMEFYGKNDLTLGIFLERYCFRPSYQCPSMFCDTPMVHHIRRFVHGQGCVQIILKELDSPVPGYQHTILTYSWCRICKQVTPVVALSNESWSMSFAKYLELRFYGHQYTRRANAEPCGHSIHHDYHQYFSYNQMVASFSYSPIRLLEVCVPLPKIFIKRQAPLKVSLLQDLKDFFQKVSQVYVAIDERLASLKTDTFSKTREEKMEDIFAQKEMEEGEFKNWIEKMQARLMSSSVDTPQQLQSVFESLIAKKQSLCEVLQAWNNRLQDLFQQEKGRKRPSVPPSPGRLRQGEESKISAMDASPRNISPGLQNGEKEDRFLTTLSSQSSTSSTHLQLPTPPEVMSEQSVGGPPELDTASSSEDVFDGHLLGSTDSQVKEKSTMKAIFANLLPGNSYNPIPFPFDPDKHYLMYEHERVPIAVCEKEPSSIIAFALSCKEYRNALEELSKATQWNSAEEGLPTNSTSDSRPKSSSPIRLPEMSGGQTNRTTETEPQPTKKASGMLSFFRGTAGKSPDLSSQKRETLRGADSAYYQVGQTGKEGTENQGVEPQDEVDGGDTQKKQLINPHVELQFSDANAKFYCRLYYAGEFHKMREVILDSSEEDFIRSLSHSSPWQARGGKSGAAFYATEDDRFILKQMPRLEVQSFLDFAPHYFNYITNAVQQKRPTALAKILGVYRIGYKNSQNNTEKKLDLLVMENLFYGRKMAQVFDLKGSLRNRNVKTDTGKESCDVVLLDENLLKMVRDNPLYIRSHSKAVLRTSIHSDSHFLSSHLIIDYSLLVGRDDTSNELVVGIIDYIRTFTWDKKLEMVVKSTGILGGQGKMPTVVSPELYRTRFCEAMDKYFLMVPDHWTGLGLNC
Method in brief: (§1)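 MDA-MB-231 cells (DMEM, 10% FBS) seeded, next day treated with inhibitor or DMSO; after 3 days imaged by bright-field microscopy at 20× for vacuoles.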

[22] = target: T5, 1-phosphatidylinositol 3-phosphate 5-kinase; test: Inhibition of Nano-Luc fused PIKFYVE (unknown origin) expressed in HEK293T cells pretreated for 3 hrs followed by K8-tarcer addition and measured after 1 hr by NanoBRET assay; assay type: cell-based
[23] = Antiproliferative activity against human HAP1 cells assessed as inhibition of cell growth incubated for 3 days by CellTiter-Glo luminescent assay; assay type: functional, cell-based; conditions: HAP1, 72 h
[24] = target: T2, Mitogen-activated protein kinase 9; test: Inhibition of wild type full length human JNK2 (M1 to Q382 residues) expressed in mammalian expression system at 1 uM by KinomeScan analysis
Method in brief: (§2)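 KINOMEscan (ScanMAX) binding panel of >400 kinases, compound tested at 1 μM; reported as percent inhibition/score.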
Target sequence in this assay (P45984 whole entry, looked up): as the sequence (P45984 whole entry) above

[25] = target: T5, 1-phosphatidylinositol 3-phosphate 5-kinase; test: Inhibition of wild type partial length human PIKFYVE (F1512 to C2098 residues) expressed in mammalian expression system at 1 uM by KinomeScan analysis; method in brief: as §2
Homo sapiens [26] = organism: Homo sapiens; test: Inhibition of CK1gamma (unknown origin) at 1 uM by KinomeScan analysis
Method in brief: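 KINOMEscan ScanMAX panel screened at 1 μM compound.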

[27] = target: T5, 1-phosphatidylinositol 3-phosphate 5-kinase; test: Binding affinity to wild type partial length human PIKFYVE (F1512 to C2098 residues) expressed in mammalian expression system by KdELECT kinase assay
[28] = target: T5, 1-phosphatidylinositol 3-phosphate 5-kinase; test: Inhibition of PIKFYVE in human SUM159 cells at 1 uM by KiNativ Profiling analysis; assay type: cell-based; conditions: SUM159PT
Method in brief: (§3)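 SUM159 cells treated with 1 μM compound, collected, PBS-washed and frozen; lysates probed with ATP/ADP-biotin acyl probe labelling catalytic lysine (KiNativ); protection from labelling measured.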

[29] = target: T2, Mitogen-activated protein kinase 9; test: Covalent binding affinity to JNK2 (unknown origin) assessed as Cys116 labelling at protein:compound concentration ratio of 1:5 incubated for 1 hr by capillary electrophoresis MS/MS analysis
Method in brief: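 Purified JNK2 (5 μg) incubated 1 h at room temperature with 5-fold molar excess compound; intact mass by LC/MS, then trypsin digest and capillary electrophoresis-MS/MS database search for modified residue.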
Target sequence in this assay (P45984 whole entry, looked up): as the sequence (P45984 whole entry) above

[30] = target: Mitogen-activated protein kinase 10 (Homo sapiens) (UniProt P53779); test: Inhibition of human full length recombinant JNK3 at 1 uM by KinomeScan analysis; method in brief: as §2
Sequence of Mitogen-activated protein kinase 10 (Homo sapiens) (P53779 whole entry): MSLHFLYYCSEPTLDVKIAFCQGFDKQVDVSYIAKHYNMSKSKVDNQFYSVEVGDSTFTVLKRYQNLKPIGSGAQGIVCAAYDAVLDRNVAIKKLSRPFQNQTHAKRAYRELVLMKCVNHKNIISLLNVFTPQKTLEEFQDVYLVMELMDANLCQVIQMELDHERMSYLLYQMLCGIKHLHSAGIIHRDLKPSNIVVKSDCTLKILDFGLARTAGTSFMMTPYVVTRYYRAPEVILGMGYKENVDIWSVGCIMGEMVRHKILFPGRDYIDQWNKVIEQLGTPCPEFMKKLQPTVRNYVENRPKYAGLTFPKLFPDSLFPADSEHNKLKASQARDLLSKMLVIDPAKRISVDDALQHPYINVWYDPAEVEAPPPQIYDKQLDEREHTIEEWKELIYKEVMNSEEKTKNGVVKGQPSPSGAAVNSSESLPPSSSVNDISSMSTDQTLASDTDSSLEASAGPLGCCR

[31] = target: T1, Mitogen-activated protein kinase 8; test: Inhibition of wild type full length human JNK1 expressed in mammalian expression system at 1 uM by KinomeScan analysis; method in brief: as §2
[32] = target: T3, Mitogen-activated protein kinase 14; test: Inhibition of wild type full length human p38 alpha (M1 to S360 residues) expressed in bacterial expression system at 1 uM by KinomeScan analysis; method in brief: as §2
[33] = target: T3, Mitogen-activated protein kinase 14; test: Inhibition of p38alpha in human SUM159 cells at 1 uM by KiNativ Profiling analysis; assay type: cell-based; conditions: SUM159PT
Method in brief: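 SUM159 cells treated with 1 μM compound, then washed with PBS and frozen. Lysates were chased with a nonspecific ATP or ADP-biotin probe that labels the conserved catalytic lysine.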

[34] = target: T5, 1-phosphatidylinositol 3-phosphate 5-kinase; test: Inhibition of PIKFYVE in human MDA-MB-231 cells assessed as vacuole formation at 1 uM measured after 3 days by bright field microscopy; assay type: cell-based; conditions: time 3.0 day; method in brief: as §1
SUM159PT = test: Inhibition of CK1gamma in human SUM159 cells at 1 uM by KiNativ Profiling analysis; assay type: cell-based; method in brief: as §3
[35] = target: T2, Mitogen-activated protein kinase 9; test: Inhibition of JNK2 in human SUM159 cells at 1 uM by KiNativ Profiling analysis; assay type: cell-based; conditions: SUM159PT; method in brief: as §3
Target sequence in this assay (P45984 whole entry, looked up): as the sequence (P45984 whole entry) above

HAP1 = test: Antiproliferative activity against human HAP1 cells assessed as inhibition of cell growth incubated for 3 days in presence of VX745 by CellTiter-Glo luminescent assay; assay type: functional, cell-based; conditions: time 3.0 day

| SMILES | IC50 [1] [nM] | Ratio IC50 (Homo sapiens [2]) | IC50 [3] [nM] | other results |
| --- | --- | --- | --- | --- |
| CN(C)C/C=C/C(=O)Nc1ccc(C(=O)N2CCC[C@H](Nc3nccc(-c4c(-c5ccccc5)nn5ccccc45)n3)C2)cc1 | 53 | 10 | 5 |  |
| C[C@H]1CN(C(=O)c2ccc(NC(=O)CCCN(C)C)cc2)C[C@H]1Nc1nccc(-c2c(-c3ccccc3)nn3ccccc23)n1 |  |  |  | IC50 [4]: 15 nM; Activity (MM1.S [5]): inactive; inhibition [6]: Active; IC50 [7]: 1700 nM |
| CN(C)C/C=C/C(=O)Nc1ccc(C(=O)N2CCC[C@@H](Nc3nccc(-c4c(-c5ccccc5)nn5ccccc45)n3)C2)cc1 | 470 | 28 | 17 |  |
| CN(C)C/C=C/C(=O)Nc1ccc(C(=O)N2CCCC[C@@H](Nc3nccc(-c4c(-c5ccccc5)nn5ccccc45)n3)C2)cc1 | 387 | 23 | 17 |  |
| CN(C)C/C=C/C(=O)Nc1ccc(C(=O)N2CC[C@H](Nc3nccc(-c4c(-c5ccc(Cl)cc5)nn5ccccc45)n3)C2)cc1 | 62 | 9 | 7 |  |
| CN(C)C/C=C/C(=O)Nc1ccc(C(=O)N2CC[C@@H](Nc3nccc(-c4c(-c5ccccc5)nn5ccccc45)n3)C2)cc1 | 10 | 5 | 2 |  |
| Cc1cc(NC(=O)c2cccc(NC(=O)/C=C/CN(C)C)c2)ccc1Nc1nccc(-c2cccnc2)n1 |  |  |  | Activity (MM1.S [8]): inactive; Activity (MM1.S [9]): inactive; Activity [10]: Active; Activity (ANBL-6 [11]): inactive; Activity (MM1.S [12]): inactive; Activity (ANBL-6 [13]): inactive; Activity [14]: Active |
| CN(C)C/C=C/C(=O)Nc1ccc(C(=O)Nc2cccc(Nc3nccc(-c4c(-c5ccccc5)nn5ccccc45)n3)c2)cc1 | 724 |  | 8.3 | inhibition (Homo sapiens [15]): Active; inhibition [16]: Active; inhibition [17]: Active; inhibition [18]: Active; inhibition [19]: Active; inhibition [20]: Active |
| CN(C)CCCC(=O)Nc1ccc(C(=O)N2CC[C@H](Nc3nccc(-c4c(-c5ccccc5)nn5ccccc45)n3)C2)cc1 |  |  |  | inhibition [21]: inactive; IC50 [22]: > 3000 nM |
| CN(C)C/C=C/C(=O)Nc1ccc(C(=O)N2CC[C@H](Nc3ncc(Cl)c(-c4c(-c5ccccc5)nn5ccccc45)n3)C2)cc1 | 3050 | 6 | 483 |  |
| CN(C)C/C=C/C(=O)Nc1ccc(C(=O)N2CC[C@H](Nc3nccc(-c4c(-c5cccc(Cl)c5)nn5ccccc45)n3)C2)cc1 | 74 | 19 | 4 |  |
| CN(C)C/C=C/C(=O)Nc1ccc(C(=O)N2CCCC[C@H](Nc3nccc(-c4c(-c5ccccc5)nn5ccccc45)n3)C2)cc1 | 256 | 9 | 28 |  |
| Cc1cccn2nc(-c3ccccc3)c(-c3ccnc(N[C@H]4CCN(C(=O)c5ccc(NC(=O)/C=C/CN(C)C)cc5)C4)n3)c12 |  | 8 |  |  |
| O=c1ncn2nc(Sc3ccc(F)cc3F)ccc2c1-c1c(Cl)cccc1Cl [NEFLAMAPIMOD] |  |  |  | IC50 [23]: 10000 nM |
| CN(C)C/C=C/C(=O)Nc1ccc(C(=O)NC2CCCC(Nc3nccc(-c4c(-c5ccccc5)nn5ccccc45)n3)C2)cc1 (stereo unspecified) | 475 | 11 | 44 |  |
| CN(C)C/C=C/C(=O)Nc1ccc(C(=O)N2CC[C@H](Nc3nccc(-c4c(-c5ccc(F)cc5)nn5ccccc45)n3)C2)cc1 | 67 | 17 | 4 |  |
| CN(C)C/C=C/C(=O)Nc1ccc(C(=O)N2CC[C@H](Nc3nccc(-c4c(-c5ccccc5)nn5ccccc45)n3)C2)cc1 | 166 | 33 | 5 | inhibition [24]: Active; inhibition [25]: Active; inhibition (Homo sapiens [26]): Active; Kd [27]: 270 nM; inhibition [28]: Active; IC50 [22]: 292 nM; Activity [29]: 100%; inhibition [30]: Active; inhibition [31]: Active; inhibition [32]: Active; inhibition [33]: Active; inhibition [34]: Active; inhibition (SUM159PT): Active; inhibition [35]: Active |
| O[C@H]1CC[C@H](Nc2ncc3nc(Nc4c(F)cc(F)cc4F)n([C@H]4CCOC4)c3n2)CC1 [TANZISERTIB] |  |  |  | Activity (MM1.S [5]): inactive; Activity (HAP1): inactive; IC50 [23]: > 30000 nM |
| Cc1ccc2c(-c3ccnc(N[C@H]4CCN(C(=O)c5ccc(NC(=O)/C=C/CN(C)C)cc5)C4)n3)c(-c3ccccc3)nn2c1 | 18 | 18 | 1 |  |
